Values after ≈ are worked out from the molar mass of the structure shown. Active and inactive are the calls of the source. The calls are words filed in the database; no cut-off is given here.
How the values were obtained:
[1] = system: THP-1; test: Antiinflammatory activity in human THP1 cells assessed as inhibition of LPS-induced IL-6 secretion at 10 uM treated 30 mins before LPS challenge measured after 24 hrs by ELISA relative to control; type: functional
How it was run: (§1)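 THP-1 cells were grown in RPMI 1640 with 10% FBS and penicillin/streptomycin, then differentiated with PMA. Compound or vehicle (0.5% DMSO) was added for 30 min at 37 °C, followed by LPS (E. coli 0127:B8, final 1 µg/mL). After 24 h at 37 °C in 5% CO2, TNF-α and IL-6 in the supernatants were quantified by ELISA. Values are the mean of n = 2.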

[2] = system: Aspergillus niger; test: Antibacterial activity against Aspergillus niger NCIM 545 at > 100 […] after 72 hrs by disc diffusion method; type: functional, organism-based
[3] = system: Staphylococcus aureus; test: Antibacterial activity against Staphylococcus aureus NCIM 2120 after 24 hrs by disc diffusion method; type: functional; details: for MIC: Staphylococcus aureus, NCIM 2120, 24 h
How it was run: (§2)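 Paper disc diffusion (6.25 mm Whatman no.1 discs, dry-heat sterilized at 140 °C for 1 h) loaded with compounds at different concentrations in DMSO. Discs were placed in triplicate on nutrient agar seeded with fresh bacterial culture and incubated at 37 °C for 24 h, with solvent and growth controls. Zones of inhibition (mm) and MIC, the concentration completely inhibiting growth, were recorded.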

[4] = Cytotoxicity against […] at 10 uM; type: cell-based
[5] = system: THP-1; test: Antiinflammatory activity in human THP1 cells assessed as inhibition of LPS-induced TNFalpha secretion at 10 uM treated 30 mins before LPS challenge measured after 24 hrs by ELISA relative to control; type: functional; how it was run: as §1
[6] = system: Bacillus subtilis; test: Antibacterial activity against Bacillus subtilis NCIM 2546 after 24 hrs by disc diffusion method; type: functional; details: for MIC: Bacillus subtilis, NCIM 2546, 24 h; how it was run: as §2
[7] = system: Klebsiella pneumoniae; test: Antibacterial activity against Klebsiella pneumoniae NCIM 5082 after 24 hrs by disc diffusion method; type: functional; details: for MIC: Klebsiella pneumoniae, NCIM 5082, 24 h; how it was run: as §2
[8] = system: Proteus vulgaris; test: Antibacterial activity against Proteus vulgaris NCIM 2813 after 24 hrs by disc diffusion method; type: functional; details: for MIC: Proteus vulgaris, NCIM 2813, 24 h; how it was run: as §2
[9] = system: Candida albicans; test: Antibacterial activity against Candida albicans NCIM 3100 at > 100 […] after 72 hrs by disc diffusion method; type: functional, organism-based
[10] = system: Escherichia coli; test: Antibacterial activity against Escherichia coli NCIM 2065 after 24 hrs by disc diffusion method; type: functional; details: for MIC: Escherichia coli, NCIM 2065, 24 h; how it was run: as §2
[11] = system: Trichoderma viride; test: Antibacterial activity against Trichoderma viride TT after 72 hrs by disc diffusion method; type: functional; details: for MIC: Trichoderma viride, TT, 72 h
How it was run: (§3)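 Agar disc diffusion against fungi. Fungi were maintained on potato dextrose agar at (25 ± 2) °C for five days before use. Compounds were dissolved in DMSO (10 mg/mL initial solutions) and loaded on discs placed on freshly seeded plates alongside a solvent control disc. Plates were held at 4 °C for 24 h for diffusion, then incubated at 37 ± 5 °C for 72 h. Zones of inhibition (mm) and MICs were recorded.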

[12] = system: Penicillium chrysogenum; test: Antibacterial activity against Penicillium chrysogenum NCIM 707 at > 100 […] after 72 hrs by disc diffusion method; type: functional, organism-based
[13] = system: Aspergillus fumigatus; test: Antibacterial activity against Aspergillus fumigatus NCIM 902 after 72 hrs by disc diffusion method; type: functional; details: for MIC: Aspergillus fumigatus, NCIM 902, 72 h; how it was run: as §3
[14] = system: Penicillium chrysogenum; test: Antibacterial activity against Penicillium chrysogenum NCIM 707 after 72 hrs by disc diffusion method; type: functional; details: for MIC: Penicillium chrysogenum, NCIM 707, 72 h; how it was run: as §3
[15] = system: Aspergillus niger; test: Antibacterial activity against Aspergillus niger NCIM 545 after 72 hrs by disc diffusion method; type: functional; details: for MIC: Aspergillus niger, NCIM 545, 72 h; how it was run: as §3
[16] = system: Candida albicans; test: Antibacterial activity against Candida albicans NCIM 3100 after 72 hrs by disc diffusion method; type: functional; how it was run: as §3
[17] = system: Bacillus subtilis; test: Antibacterial activity against Bacillus subtilis NCIM 2546 at > 100 […] after 24 hrs by disc diffusion method; type: functional, organism-based
[18] = system: Klebsiella pneumoniae; test: Antibacterial activity against Klebsiella pneumoniae NCIM 5082 at > 100 […] after 24 hrs by disc diffusion method; type: functional, organism-based
[19] = system: Staphylococcus aureus; test: Antibacterial activity against Staphylococcus aureus NCIM 2120 at > 100 […] after 24 hrs by disc diffusion method; type: functional, organism-based
[20] = system: Proteus vulgaris; test: Antibacterial activity against Proteus vulgaris NCIM 2813 at > 100 […] after 24 hrs by disc diffusion method; type: functional, organism-based
[21] = system: Escherichia coli; test: Antibacterial activity against Escherichia coli NCIM 2065 at > 100 […] after 24 hrs by disc diffusion method; type: functional, organism-based

| SMILES | MIC [3] | MIC [6] | MIC [7] | MIC [8] | MIC [14] | MIC [11] | MIC [13] | inhibition at 10 µM [1] | inhibition zone (IZ) [3] | Activity [4] | inhibition at 10 µM [5] | inhibition zone (IZ) [6] | inhibition zone (IZ) [7] | inhibition zone (IZ) [8] | inhibition zone (IZ) [10] | inhibition zone (IZ) [11] | inhibition zone (IZ) [13] | inhibition zone (IZ) [14] | inhibition zone (IZ) [15] | inhibition zone (IZ) [16] | also measured |
| --- | --- | --- | --- | --- | --- | --- | --- | --- | --- | --- | --- | --- | --- | --- | --- | --- | --- | --- | --- | --- | --- |
| C[C@@H]1C[C@H]2[C@@H]3CCC4=CC(=O)C=C[C@]4(C)[C@@]3(F)[C@@H](O)C[C@]2(C)[C@@]1(O)C(=O)CO [DEXAMETHASONE] | – | – | – | – | – | – | – | 90% | – | Non-toxic | 69% | – | – | – | – | – | – | – | – | – | – |
| COc1cc(O)c(C(=O)/C=C/C=C(\Cl)c2ccc(F)cc2)c(OC)c1 | 50 µg/mL (≈ 138 µM) | 25 µg/mL (≈ 68.9 µM) | 50 µg/mL (≈ 138 µM) | 25 µg/mL (≈ 68.9 µM) | 50 µg/mL (≈ 138 µM) | 50 µg/mL (≈ 138 µM) | 50 µg/mL (≈ 138 µM) | 83% | 14 mm | Non-toxic | 16% | 22 mm | 14 mm | 18 mm | 16 mm | 16 mm | 14 mm | 14 mm | 17 mm | 10 mm | MIC [10]: 50 µg/mL (≈ 138 µM); MIC [15]: 25 µg/mL (≈ 68.9 µM) |
| COc1cccc(/C(Cl)=C/C=C/C(=O)c2c(O)cc(OC)cc2OC)c1 | 50 µg/mL (≈ 133 µM) | – | 50 µg/mL (≈ 133 µM) | – | 25 µg/mL (≈ 66.7 µM) | 50 µg/mL (≈ 133 µM) | 50 µg/mL (≈ 133 µM) | 39% | 15 mm | Non-toxic | 11% | – | 14 mm | – | 10 mm | 16 mm | 16 mm | 17 mm | 16 mm | 13 mm | MIC [15]: 50 µg/mL (≈ 133 µM) |
| COc1cc(OC)cc(/C(Cl)=C/C=C/C(=O)c2c(O)cc(OC)cc2OC)c1 | – | – | – | – | 50 µg/mL (≈ 124 µM) | 50 µg/mL (≈ 124 µM) | 50 µg/mL (≈ 124 µM) | 45% | – | Non-toxic | 13% | – | – | – | – | 14 mm | 14 mm | 15 mm | 16 mm | 12 mm | MIC [17]: inactive; MIC [18]: inactive; MIC [15]: 50 µg/mL (≈ 124 µM); MIC [19]: inactive; MIC [20]: inactive; MIC [21]: inactive |

The next lines start with results.

| MIC [3] | MIC [6] | MIC [7] | MIC [8] | MIC [14] | MIC [11] | MIC [13] | SMILES | inhibition at 10 µM [1] | inhibition zone (IZ) [3] | Activity [4] | inhibition at 10 µM [5] | inhibition zone (IZ) [6] | inhibition zone (IZ) [7] | inhibition zone (IZ) [8] | inhibition zone (IZ) [10] | inhibition zone (IZ) [11] | inhibition zone (IZ) [13] | inhibition zone (IZ) [14] | inhibition zone (IZ) [15] | inhibition zone (IZ) [16] | also measured |
| --- | --- | --- | --- | --- | --- | --- | --- | --- | --- | --- | --- | --- | --- | --- | --- | --- | --- | --- | --- | --- | --- |
| 50 µg/mL (≈ 139 µM) | 50 µg/mL (≈ 139 µM) | 25 µg/mL (≈ 69.7 µM) | 25 µg/mL (≈ 69.7 µM) | – | – | – | COc1cc(O)c(C(=O)/C=C/C=C(\Cl)c2ccc(C)cc2)c(OC)c1 | 36% | 16 mm | Non-toxic | 17% | 15 mm | 18 mm | 19 mm | 12 mm | 13 mm | 10 mm | – | – | – | MIC [2]: inactive; MIC [9]: inactive; MIC [12]: inactive |
| 25 µg/mL (≈ 60.4 µM) | 50 µg/mL (≈ 121 µM) | 50 µg/mL (≈ 121 µM) | 25 µg/mL (≈ 60.4 µM) | 25 µg/mL (≈ 60.4 µM) | 25 µg/mL (≈ 60.4 µM) | 50 µg/mL (≈ 121 µM) | COc1cc(O)c(C(=O)/C=C/C=C(\Cl)c2ccc(Cl)cc2Cl)c(OC)c1 | 67% | 19 mm | Non-toxic | 0% | 17 mm | 15 mm | 19 mm | 14 mm | 18 mm | 17 mm | 17 mm | 10 mm | 10 mm | MIC [10]: 50 µg/mL (≈ 121 µM) |
| 25 µg/mL (≈ 65.9 µM) | 25 µg/mL (≈ 65.9 µM) | 25 µg/mL (≈ 65.9 µM) | 50 µg/mL (≈ 132 µM) | – | 50 µg/mL (≈ 132 µM) | 25 µg/mL (≈ 65.9 µM) | COc1cc(O)c(C(=O)/C=C/C=C(\Cl)c2ccc(Cl)cc2)c(OC)c1 | 74% | 18 mm | Non-toxic | 13% | 20 mm | 18 mm | 15 mm | 15 mm | 15 mm | 17 mm | 12 mm | 16 mm | 12 mm | MIC [10]: 50 µg/mL (≈ 132 µM); MIC [15]: 50 µg/mL (≈ 132 µM) |

— ChEMBL document CHEMBL1165858, “Synthesis and biological evaluation of beta-chloro vinyl chalcones as inhibitors of TNF-alpha and IL-6 with antimicrobial activity” (Eur J Med Chem, 2010)
